Assay results: ChEMBL document CHEMBL4052833, “Design, Synthesis, and Biological Activity of New N-(Phenylmethyl)-benzoxazol-2-thiones as Macrophage Migration Inhibitory Factor (MIF) Antagonists: Efficacies in Experimental Pulmonary Hypertension” (J Med Chem, 2018)
In brackets after ≈: the same amount, converted by molar mass. Activity calls are given as the source filed them. The calls are words filed in the database; no cut-off is given here.

How the values were obtained:
[1] = tested on: DU-145; test: Inhibition of cell survival in MIF dependent human DU145 cells at 100 uM after 24 hrs by MTT assay; format: functional; settings: for inhibition at 100 µM: DU-145, 24 h
Summary of the method: (§1)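 DU-145 (RPMI) or iPAH endothelial cells (MCDB131) grown 24 h with 10% FCS, washed, then exposed 24 h serum-free to 10, 50 or 100 µM compound. MTT 5 mg/mL added for 6 h, medium removed, DMSO added, absorbance read at 590 nm.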

[2] = target: T1, Macrophage migration inhibitory factor (Homo sapiens, UniProt P14174); test: Inhibition of recombinant human MIF tautomerase activity using 4-HPP as substrate preincubated for 15 mins followed by substrate addition measured after 360 secs
T1 sequence (P14174 whole entry): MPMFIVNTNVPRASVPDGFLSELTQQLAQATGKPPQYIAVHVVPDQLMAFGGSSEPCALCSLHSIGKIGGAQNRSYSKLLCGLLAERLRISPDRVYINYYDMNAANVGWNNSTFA
Summary of the method: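 Recombinant human MIF (100 nM) preincubated 15 min with 8 inhibitor concentrations, 0–10 µM; 4-HPP substrate, pre-equilibrated overnight at 4°C in 50 mM ammonium acetate, added in 0.435 M boric acid pH 6.6 at room temperature. Absorbance increase at 305 nm followed over 0–360 s; Ki determined; at least 3 independent replicates.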

[3] = tested on: DU-145; test: Induction of apoptosis in human DU145 cells assessed as viable cells at 100 uM by Annexin V-FITC-staining based FACS analysis (reference value: 94.9%); format: functional; settings: read-out: Activity
[4] = tested on: DU-145; test: Inhibition of cell survival in MIF dependent human DU145 cells after 24 hrs by MTT assay; format: functional, cell-based; settings: DU-145, 24 h; summary of the method: as §1
[5] = tested on: DU-145; test: Induction of apoptosis in human DU145 cells assessed as increase in caspase 3/7 activity after 24 hrs by fluorescence based assay; format: functional, cell-based
Summary of the method: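 DU-145 cells exposed to increasing doses for 24 h; caspase-3/7 activity measured by fluorogenic Apo-ONE read-out.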

[6] = tested on: DU-145; test: Induction of apoptosis in human DU145 cells assessed as early apoptotic cells at 100 uM by Annexin V-FITC-staining based FACS analysis (reference value: 2.5%); format: functional
[7] = tested on: DU-145; test: Induction of apoptosis in human DU145 cells assessed as late apoptotic cells at 100 uM by Annexin V-FITC-staining based FACS analysis (reference value: 2.34%); format: functional
[8] = tested on: DU-145; test: Induction of apoptosis in human DU145 cells assessed as necrotic cells at 100 uM by Annexin V-FITC-staining based FACS analysis (reference value: 0.22%); format: functional
[9] = tested on: DU-145; test: Induction of apoptosis in human DU145 cells at 100 uM by TUNEL assay; format: functional, cell-based
[10] = target: T2, Macrophage migration inhibitory factor (Homo sapiens) (UniProt P14174); test: Inhibition of recombinant human MIF-induced ERK phosphorylation in idiopathic pulmonary arterial hypertension patient derived primary pulmonary endothelial cells by Western blot analysis
T2 sequence (whole entry): T1 sequence (P14174 whole entry)
Summary of the method: (§2)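 iPAH-derived pulmonary endothelial cells stimulated with 50 ng/mL recombinant MIF (endotoxin <0.07 EU/µg) with increasing antagonist doses; lysed and sonicated in RIPA with protease/phosphatase inhibitors, 30 µg protein immunoblotted for pAKT/AKT and pERK1/2/ERK.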

[11] = target: T2, Macrophage migration inhibitory factor (Homo sapiens); test: Inhibition of recombinant human MIF-induced AKT phosphorylation in idiopathic pulmonary arterial hypertension patient derived primary pulmonary endothelial cells by Western blot analysis; summary of the method: as §2
[12] = tested on: Rattus norvegicus; test: Anti-hypertensive activity in MCT-induced pulmonary hypertension Wistar rat model at 30 mg/kg/day administered via oral gavage for 2 weeks starting from 2 weeks post MCT challenge; format: functional, organism-based
Summary of the method: (§3)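 Young male Wistar rats (100 g) given single subcutaneous monocrotaline 60 mg/kg; from 2 weeks later, dosed daily by gavage for 2 weeks at 30 mg.kg.day-1 in 33% DMSO in propylene glycol:saline (68:32), or vehicle alone. Under isoflurane, jugular catheter advanced into pulmonary artery for pressure; cardiac output by thermodilution; RV hypertrophy as Fulton index.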

[13] = tested on: Rattus norvegicus; test: Anti-hypertensive activity in MCT-induced pulmonary hypertension Wistar rat model assessed as reduction in mean pulmonary artery pressure at 30 mg/kg/day administered via oral gavage for 2 weeks starting from 2 weeks post MCT challenge measured post last dose; format: functional, organism-based; summary of the method: as §3
[14] = tested on: Rattus norvegicus; test: Anti-hypertensive activity in MCT-induced pulmonary hypertension Wistar rat model assessed as reduction in right ventricular hypertrophy at 30 mg/kg/day administered via oral gavage for 2 weeks starting from 2 weeks post MCT challenge measured post last dose; format: functional, organism-based; summary of the method: as §3
[15] = tested on: Rattus norvegicus; test: Toxicity in MCT-induced pulmonary hypertension Wistar rat model assessed as change in body weight at 30 mg/kg/day administered via oral gavage for 2 weeks starting from 2 weeks post MCT challenge; format: organism-based; settings: in vivo, 336 h; summary of the method: as §3
[16] = tested on: Rattus norvegicus; test: Toxicity in MCT-induced pulmonary hypertension Wistar rat model assessed as change in heart rate at 30 mg/kg/day administered via oral gavage for 2 weeks starting from 2 weeks post MCT challenge; format: organism-based; settings: in vivo, 336 h; summary of the method: as §3
[17] = tested on: Rattus norvegicus; test: Cardiotoxicity in MCT-induced pulmonary hypertension Wistar rat model assessed as induction of cardiac fibrosis at 30 mg/kg/day administered via oral gavage for 2 weeks starting from 2 weeks post MCT challenge measured post last dose by picrosirius red staining based assay; format: toxicity, organism-based; settings: in vivo, 336 h
Summary of the method: (§4)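 Monocrotaline rat model as above (60 mg/kg s.c.; daily gavage 30 mg/kg/day for 2 weeks starting 2 weeks post-MCT, DMSO/propylene glycol/saline vehicle). Heart sections deparaffinized and stained with Picrosirius red for collagen; collagen area fraction scored in right and left ventricle myocardium against control rats.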

[18] = tested on: Rattus norvegicus; test: Toxicity in MCT-induced pulmonary hypertension Wistar rat model assessed as change in systemic blood pressure at 30 mg/kg/day administered via oral gavage for 2 weeks starting from 2 weeks post MCT challenge; format: organism-based; settings: in vivo, 336 h; summary of the method: as §3
[19] = tested on: Rattus norvegicus; test: Cardioprotective activity in MCT-induced pulmonary hypertension Wistar rat model assessed as reversal of increased collagen fibers in endomysium at 30 mg/kg/day administered via oral gavage for 2 weeks starting from 2 weeks post MCT challenge measured post last dose by picrosirius red staining-based assay; format: functional, organism-based; summary of the method: as §4
[20] = tested on: Rattus norvegicus; test: Cardiotoxicity in MCT-induced pulmonary hypertension Wistar rat model assessed as effect on collagen area fraction in left ventricle at 30 mg/kg/day administered via oral gavage for 2 weeks starting from 2 weeks post MCT challenge measured post last dose by picrosirius red staining based assay; format: toxicity, organism-based; settings: in vivo, 336 h; summary of the method: as §4
[21] = Inhibition of cell survival in idiopathic pulmonary arterial hypertension patient derived primary pulmonary endothelial cells at 100 uM after 24 hrs by MTT assay; format: functional; settings: Homo sapiens; summary of the method: as §1
[22] = Aqueous solubility in pH 7.4 PBS buffer at […] after 24 hrs; format: physicochemical
[23] = tested on: DU-145; test: Antiproliferative activity against human DU145 cells by BrdU-incorporation based time-resolved fluorescence analysis

CC(C)(C)c1ccc2oc(=S)n(Cc3ccccc3)c2c1
inhibition [1]: inactive

Cc1ccc2oc(=S)n(Cc3cccc([N+](=O)[O-])c3)c2c1
inhibition at 100 µM [1]: 24%

Cc1ccc2oc(=S)n(Cc3ccccc3C)c2c1
inhibition [1]: inactive

Fc1ccc2oc(=S)n(Cc3ccccc3)c2c1
inhibition at 100 µM [1]: 31%

S=c1oc2ccccc2n1Cc1ccccc1
inhibition [1]: inactive

Cc1cccc(Cn2c(=S)oc3ccc(C)cc32)c1
inhibition at 100 µM [1]: 32%

COC(=O)CC1CC(c2ccc(O)cc2)=NO1 (configuration not stated)
inhibition at 100 µM [1]: 8%

Cc1ccc2oc(=S)n(Cc3ccccc3O)c2c1
inhibition [1]: inactive

Cc1cccc2oc(=S)n(Cc3ccccc3)c12
inhibition [1]: inactive

Cc1ccc2oc(=S)n(Cc3ccccc3Cl)c2c1
inhibition [1]: inactive

FC(F)(F)c1ccc2oc(=S)n(Cc3ccccc3)c2c1
inhibition at 100 µM [1]: 48%

COc1ccc(Cn2c(=S)oc3ccc(C)cc32)cc1
inhibition at 100 µM [1]: 36%

Cc1ccc2oc(=S)n(Cc3cccc(F)c3)c2c1
inhibition at 100 µM [1]: 46%

Cc1ccc2oc(=S)n(Cc3cccc(O)c3)c2c1
inhibition at 100 µM [1]: 46%
Ki [2]: 100 to 600 nM

Cc1ccc2oc(=S)n(Cc3ccccc3)c2c1
inhibition at 100 µM [1]: 36%
Ki [2]: 1000 to 3000 nM

Cc1ccc(Cn2c(=S)oc3ccc(C)cc32)cc1
inhibition [1]: inactive

COc1cccc(Cn2c(=S)oc3ccc(C)cc32)c1
inhibition at 100 µM [1]: 47%

Cc1ccc2oc(=S)n(Cc3ccccc3[N+](=O)[O-])c2c1
inhibition at 100 µM [1]: 14%

O=c1oc2ccc(C(F)(F)F)cc2n1Cc1ccc(F)c(O)c1
inhibition [1]: inactive

COc1ccccc1Cn1c(=S)oc2ccc(C)cc21
inhibition at 100 µM [1]: 29%

Cc1ccc2oc(=S)n(Cc3ccc(Cl)cc3)c2c1
inhibition at 100 µM [1]: 22%

CC(C)c1ccc2oc(=S)n(Cc3ccccc3)c2c1
inhibition [1]: inactive
Ki [2]: 1000 to 3000 nM

Oc1cc(Cn2c(=S)oc3ccc(C(F)(F)F)cc32)ccc1F
viability at 100 µM [3]: 47.9%
inhibition at 100 µM [1]: 84%
EC50 [4]: 60.5 µM
Ki [2]: 300 to 1000 nM
Activity [5]: Dose-dependent effect
Activity [6]: 16.7%
Activity [7]: 14.5%
Activity [8]: 20.8%
Activity [9]: Active
inhibition [10]: Dose-dependent effect
inhibition [11]: Dose-dependent effect
Activity [12]: Active
Activity [13]: Active
Activity [14]: Active
Activity [15]: Non-Toxic
Activity [16]: Non-Toxic
Activity [17]: Non-Toxic
Activity [18]: Non-Toxic
Activity [19]: Active
Activity [20]: Non-Toxic
inhibition at 100 µM [21]: 70%
solubility at 24 h [22]: 3 to 4 µM (≈ 1.03 to 1.37 µg/mL)
Activity [23]: Dose-dependent effect

COc1ccc2oc(=S)n(Cc3cccc(O)c3)c2c1
inhibition at 100 µM [1]: 16%

Cc1ccc2oc(=S)n(Cc3ccc(F)c(O)c3)c2c1
inhibition at 100 µM [1]: 31%
Ki [2]: 2000 to 5000 nM

Cc1ccc2oc(=S)n(Cc3ccccc3F)c2c1
inhibition at 100 µM [1]: 28%

Cc1ccc2oc(=S)n(Cc3ccc(F)cc3)c2c1
inhibition at 100 µM [1]: 25%

Cc1ccc2oc(=S)n(Cc3ccc([N+](=O)[O-])cc3)c2c1
inhibition at 100 µM [1]: 13%

Cc1ccc2oc(=O)n(Cc3ccccc3)c2c1
inhibition [1]: inactive

Cc1ccc2c(c1)oc(=S)n2Cc1ccccc1
inhibition at 100 µM [1]: 24%

S=c1oc2ccc(Cl)cc2n1Cc1ccccc1
inhibition at 100 µM [1]: 34%
